Assay results of several laboratories.
Each line is one published result; the experiments were not run side by side.

| Structure (SMILES) | system | setting | Cmax |
| --- | --- | --- | --- |
| OC[C@H]1O[C@@H](c2ccc(Cl)c(Cc3ccc(O[C@H]4CCOC4)cc3)c2)[C@H](O)[C@@H](O)[C@@H]1O | CD-1 mouse, plasma | intravenous, 5 mg/kg | 4920 ng/mL |
| CSc1cc(Oc2ccnc3[nH]c(=O)cnc23)ccc1NC(=O)Nc1cc(C(C)(C)C)nn1-c1ccccc1 | BALB/c mouse, plasma | intravenous, 2 mg/kg | 29.8 µM |
| COc1ccc2nccc(N3CCc4c(cc(Cn5ccnc5)cc4-c4cn(C)nc4C(F)(F)F)C3=O)c2c1 | male CD-1 mouse, plasma | oral, 50 mg/kg | 8940 ng/mL |
| NC(=O)c1cccc(-c2c[nH]c3ncnc(N4CCOCC4)c23)c1 | female C57BL/6 mouse, plasma | intraperitoneal, 10 mg/kg | 11 µM |
| Cc1ccc2cncc(N3CCc4c(cc(Cn5ccnc5)cc4-c4cn(C)nc4C(F)(F)F)C3=O)c2c1 | male CD-1 mouse, plasma | oral, 50 mg/kg | 6580 ng/mL |
| CC(C)(C)c1ccc(O)c(CN(Cc2cc(C(C)(C)C)ccc2O)C2CCC(NC(N)=O)CC2)c1 (stereo not drawn) | male C57BL/6 mouse, plasma | intraperitoneal, 10 mg/kg, single dose | 2240 ng/mL |
| COc1ccc([C@@]23Oc4cc(OC)cc(OC)c4[C@]2(O)[C@H](O)[C@H](C(=O)N(C)C)[C@H]3c2ccccc2)cc1 | mouse, plasma | oral, 5 mg/kg | ~0.8 µM |
| Cc1ccc(NC(=O)c2ccc(CN3CCN(C)CC3)cc2)cc1Nc1nccc(-c2cncc(-c3oncc3C)c2)n1 | male C57BL/6 mouse, brain | oral, 100 mg/kg/day | 98.1 ng/mL |
| CC(C)(O)c1cn(-c2ccc(-c3ccc(CO)c(S(C)(=O)=O)c3)cc2)c(Cc2ccccc2Cl)n1 | male C57BL/6 mouse, serum | oral, 10 mg/kg | 3.2 µM |
| CS(=O)(=O)CCNCc1ccc(-c2ccc3ncnc(Nc4ccc(OCc5cccc(F)c5)c(Cl)c4)c3c2)o1 | nude mouse, plasma | oral, 100 mg/kg, single dose | 15200 ng/mL |
| CC(C)N1Cc2cc(C(F)(F)F)ncc2C2=CN=C(NCc3c(F)ccc4c3CCO4)N3C=NC(C1=O)C23 (stereo not drawn) | male CD-1 mouse, plasma | oral, 10 mg/kg | 5070 ng/mL |
| CCc1ccc(Cc2cc([C@@H]3O[C@H](CO)[C@@H](O)[C@H](O)[C@H]3O)cc3c2CCC3)cc1 | male C57BL/6 mouse, plasma | intravenous, 1 mg/kg | 1300 ng/mL |
| CCn1ncc2c(Nc3ccc(OC(F)(F)F)cc3)ncnc21 | male BALB/c mouse, plasma | oral, 20 mg/kg | 263 ng/mL |
| COc1nc(-c2cc(C)c(N[C@@H](C)c3cc(F)cc(F)c3)nn2)ccc1-n1cnc(C)c1 | male CD-1 mouse, plasma | intravenous, 1 mg/kg, single dose | 699 ng/mL |
| O=S(=O)(c1ccc(-c2ccc3nccc(Nc4ccncn4)c3c2)cc1)N1CCOCC1 | female BALB/c mouse, plasma | intraperitoneal, 10 mg/kg | 4460 ng/mL |
| COc1nc(-c2cc(C)c(N[C@@H](C)c3c(F)cc(F)cc3F)nn2)ccc1-n1cnc(C)c1 | male CD-1 mouse, plasma | oral, 5 mg/kg, single dose | 1010 ng/mL |
| CCOc1ccc(Cc2cc([C@@H]3O[C@H](CO)[C@@H](O)[C@H](O)[C@H]3O)ccc2Cl)cc1 | male C57BL/6 mouse, plasma | intravenous, 1 mg/kg | 1170 ng/mL |
| COc1ccc(C(O)COc2ccc(-c3csc(-c4ccc(OCC(O)c5ccc(OC)c(OC)c5)cc4)n3)cc2)cc1OC (stereo not drawn) | C57BL/6 mouse, plasma | oral, 10 mg/kg | 1760 ng/mL |
| Cc1noc([C@H](Cc2c[nH]cn2)NC(=O)CN(CCCc2ccccc2)CC(=O)O)n1 | male C57BL/6 mouse, plasma | intraperitoneal, 30 mg/kg | 5800 ng/mL |
| Cn1cnc2c(F)c(Nc3ccc(Br)cc3Cl)c(C(=O)NOCCO)cc21 | nude mouse, liver | oral, 10 mg/kg, single dose, tumour-bearing | 1440 ng/g |
| CNC(=O)[C@H](Cc1c[nH]cn1)NC(=O)CN(CCCc1ccccc1)CC(=O)OC | male C57BL/6 mouse, plasma | intraperitoneal, 30 mg/kg | 3800 ng/mL |
| CC(C)(O)c1cn(-c2ccc(-c3cc(F)c(CO)c(S(C)(=O)=O)c3)cc2)c(C(C)(C)c2cccc(F)c2Cl)n1 | male C57BL/6 mouse, serum | oral, 10 mg/kg | 1.9 µM |
| CC(C)(C)c1cc(NC(=O)Nc2ccc(Oc3ccnc4[nH]c(=O)cnc34)cc2F)n(-c2ccccc2)n1 | BALB/c mouse, plasma | intravenous, 2 mg/kg | 38.1 µM |

| Structure (SMILES) | system | setting | Cmax |
| --- | --- | --- | --- |
| CCN1CCN(Cc2cc(NC(=O)c3ccc(C)c(-c4ccc5nc(NC(=O)C6CC6)cn5n4)c3)cc(C(F)(F)F)c2)CC1 | Swiss mouse, plasma | intraperitoneal, 3 mg/kg | 340 ng/mL |
| COc1cc(C(=O)N2CCC(N3CCN(C)CC3)CC2)ccc1Nc1ncc2c(n1)N(C)c1ccccc1C(=O)N2C | mouse, plasma | oral, 10 mg/kg | 1620 ng/mL |
| CNCCN(C)c1cc(C#N)cc(CCc2cc(C)cc(N)n2)c1 | male BALB/c mouse, brain | oral, 10 mg/kg | 39.3 ng/g |
| NC1(C(=O)N[C@@H](CCO)c2ccc(Cl)cc2)CCN(c2ncnc3[nH]ccc23)CC1 | male Swiss mouse, plasma | intraperitoneal, 25 mg/kg, single dose | ~8 µM |
| NC(=O)c1cc(Oc2ccc(NC(=O)Nc3ccc(Cl)c(C(F)(F)F)c3)c(F)c2)cc[n+]1[O-] | mouse, plasma | oral, 10 mg/kg, single dose | 22.9 ng/mL |
| CC[C@H](C)[C@@H]1NC(=O)[C@@](C)(NC(=O)[C@H](CCCNC(=N)N)NC(=O)[C@H](CC(C)C)NC(=O)[C@@H](NC(=O)[C@H](CCC(N)=O)NC(=O)[C@H](CC(C)C)NC(C)=O)[C@@H](C)O)CCCC=CCCC[C@@](C)(C(=O)N[C@@H](CC(C)C)C(=O)N[C@@H](Cc2ccc3ccccc3c2)C(N)=O)NC(=O)[C@H](CCCNC(=N)N)NC(=O)[C@H](CCC(N)=O)NC1=O | male BALB/c mouse, plasma | intravenous, 10 mg/kg | 86 µM |
| COc1cc2c(Nc3ccc(Cl)c(Cl)c3F)ncnc2cc1OC[C@@H]1C[C@@H]2CN(C)C[C@@H]2C1 | FVB mouse, brain | oral, 70 mg/kg, single dose | 7570 ng/g |
| CNC(=O)c1cc(OC)cc2c(N3CCc4c(cc(Cn5ccnc5)cc4-c4cn(C)nc4C(F)(F)F)C3=O)ccnc12 | male CD-1 mouse, plasma | oral, 50 mg/kg | 46100 ng/mL |
| C=CC(=O)N1CC2CC(n3nc(-c4ccc(C(=O)Nc5ccccn5)cc4)c4c(N)ncnc43)CC2C1 (stereo not drawn) | SCID mouse, plasma | oral, 5 mg/kg | 429 ng/mL |
| Cc1c(C(=O)NN2CCCCC2)nc(-c2ccc(Cl)cc2Cl)n1-c1ccc(OS(=O)(=O)CCC(F)(F)F)cc1 | mouse, plasma | oral, 20 µmol/kg, single dose | 1.2 µM |
| CN1CCN(C(=O)c2cc3c(Nc4ccc(OC(F)(F)F)cc4)ncnc3s2)CC1 | male BALB/c mouse, plasma | oral, 20 mg/kg | 1090 ng/mL |
| Cc1nc(-c2cnc(NC(C)C)n(C)c2=O)ccc1Oc1ccnc(-c2cnn(C)c2)c1 | female mouse, plasma | oral, 15 mg/kg, single dose | 9360 ng/mL |
| CN1CCC[C@H](CN2c3ccccc3Sc3ccccc32)C1.Cl | mouse, plasma | oral, 64 mg/kg, single dose | 1180 ng/mL |
| COc1nc(-c2cc(C)c(N[C@@H](C)c3ccc(F)cc3)nn2)ccc1-n1cnc(C)c1 | male CD-1 mouse, plasma | intravenous, 1 mg/kg, single dose | 768 ng/mL |
| CN1C(=O)c2ccccc2[S@+]([O-])c2ccc(C(=O)NCCc3cccs3)cc21 | male C57BL/6 mouse, plasma | intraperitoneal, 30 mg/kg, single dose | 8280 ng/mL |
| CC=Cc1ccc(O)c(OC)c1 | mouse, brain | intranasal, 100 mg/kg | 4340 ng/g |
| C[C@H](NC(=O)C(C)(C)Oc1ccc(C(F)(F)F)cn1)[C@@H](Cc1ccc(Cl)cc1)c1cccc(C#N)c1 | mouse, plasma | oral, 6 µmol/kg, single dose | 0.7 µM |
| CCc1cc(C(=O)NC)c2nccc(N3CCc4c(cc(Cn5ccnc5)cc4-c4cn(C)nc4C(F)(F)F)C3=O)c2c1 | male CD-1 mouse, plasma | oral, 50 mg/kg | 25100 ng/mL |
| CNC(=O)c1cc(Oc2ccc(NC(=O)Nc3ccc(Cl)c(C(F)(F)F)c3)c(F)c2)cc[n+]1[O-] | mouse, plasma | oral, 10 mg/kg, single dose | 360 ng/mL |
| CC(=O)O[C@H]1C(=O)[C@@]2(C)[C@H]([C@H](OC(=O)c3ccccc3)[C@]3(O)C[C@H](OC(=O)[C@H](O)[C@@H](NC(=O)c4ccccc4)c4ccccc4)C(C)=C1C3(C)C)[C@]1(OC(C)=O)CO[C@@H]1C[C@@H]2O | SCID mouse, plasma | intraperitoneal, 10 mg/kg, single dose | 2100 ng/mL |
| CCc1cc(OC)c2nccc(N3CCc4c(cc(Cn5ccnc5)cc4-c4cn(C)nc4C(F)(F)F)C3=O)c2c1 | male CD-1 mouse, plasma | oral, 150 mg/kg | 35200 ng/mL |
| Cc1cc(Nc2ccc(S(F)(F)(F)(F)F)cc2)n2ncnc2n1 | male Swiss mouse, plasma | oral, 100 mg/kg, single dose | 59 µM |
